# In ChEMBL document CHEMBL1629526, “4-[1-(Substituted aryl/alkyl carbonyl)-benzoimidazol-2-yl]-benzenesulfonic acids: synthesis, antimicrobial activity, QSAR studies, and antiviral evaluation” (Eur J Med Chem, 2010):
# Columns and labels:
# Escherichia coli = test: Antimicrobial activity against Escherichia coli after 24 hrs by tube dilution method; assay type: functional
# Human alphaherpesvirus 1 [1] = test: Antiviral activity against thymidine kinase deficient acyclovir-resistant Herpes simplex virus 1 KOS infected in HEL cells assessed as inhibition of virus induced cytopathicity after 2 to 4 days by MTS assay; assay type: functional, organism-based; settings: Human alphaherpesvirus 1, KOS
# Punta Toro virus = test: Antiviral activity against Punta Toro virus infected in african green monkey Vero cells assessed as inhibition of virus induced cytopathicity after 2 to 4 days by MTS assay; assay type: functional, organism-based
# Coxsackievirus B4 [2] = test: Antiviral activity against coxsackievirus B4 infected in human HeLa cells assessed as inhibition of virus induced cytopathicity after 2 to 4 days by MTS assay; assay type: functional, organism-based; settings: Enterovirus B
# Aspergillus niger = test: Antimicrobial activity against Aspergillus niger after 7 days by tube dilution method; assay type: functional; settings: 168 h
# [3] = test system: Respiratory syncytial virus; test: Antiviral activity against Respiratory syncytial virus infected in human HeLa cells assessed as inhibition of virus induced cytopathicity by visual scoring of CPE; assay type: functional, organism-based
# [4] = Cytotoxicity against MDCK cells assessed as altered cell morphology; assay type: cell-based, Canis lupus familiaris; settings: dog
# Outline: (§1)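 Uninfected cell cultures run alongside the antiviral assays, exposed to serial compound dilutions and incubated at 37 °C for 2–4 days. Toxicity was scored microscopically and reported as the minimum cytotoxic concentration (MCC), the lowest concentration causing a detectable change in normal cell morphology.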
# Candida albicans = test: Antimicrobial activity against Candida albicans after 48 hrs by tube dilution method; assay type: functional
# Staphylococcus aureus = test: Antimicrobial activity against Staphylococcus aureus after 24 hrs by tube dilution method; assay type: functional
# [5] = Cytotoxicity against human HEL cells assessed as altered cell morphology; assay type: cell-based; outline: as §1
# [6] = Cytotoxicity against human HeLa cells assessed as altered cell morphology; assay type: cell-based; outline: as §1
# Bacillus subtilis = test: Antimicrobial activity against Bacillus subtilis after 24 hrs by tube dilution method; assay type: functional
# Outline: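 Serial dilutions in double-strength nutrient broth (I.P.) with ciprofloxacin as reference, tube dilution, incubated 37 °C for 24 h. MIC is the lowest concentration that inhibited growth.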
# Influenza A virus [7] = test: Antiviral activity against Influenza A H3N2 virus subtype infected in MDCK cells assessed as inhibition of virus induced cytopathicity after 2 to 4 days by MTS assay; assay type: functional, organism-based
# [8] = test system: Respiratory syncytial virus; test: Antiviral activity against Respiratory syncytial virus infected in human HeLa cells assessed as inhibition of virus induced cytopathicity after 2 to 4 days by MTS assay; assay type: functional, organism-based
# [9] = test system: Vesicular stomatitis virus; test: Antiviral activity against Vesicular stomatitis virus infected in HEL cells assessed as inhibition of virus induced cytopathicity after 2 to 4 days by MTS assay; assay type: functional, organism-based
# Coxsackievirus B4 [10] = test: Antiviral activity against Coxsackie virus B4 infected in african green monkey Vero cells assessed as inhibition of virus induced cytopathicity after 2 to 4 days by MTS assay; assay type: functional, organism-based; settings: Enterovirus B
# Vaccinia virus = test: Antiviral activity against Vaccinia virus infected in HEL cells assessed as inhibition of virus induced cytopathicity after 2 to 4 days by MTS assay; assay type: functional, organism-based; settings: Orthopoxvirus vaccinia
# Coxsackievirus B4 [11] = test: Antiviral activity against coxsackievirus B4 infected in human HeLa cells assessed as inhibition of virus induced cytopathicity by visual scoring of CPE; assay type: functional, organism-based; settings: Enterovirus B
# Human respirovirus 3 = test: Antiviral activity against parainfluenza-3 virus infected in african green monkey Vero cells assessed as inhibition of virus induced cytopathicity after 2 to 4 days by MTS assay; assay type: functional, organism-based; settings: Human respirovirus 3, Vero
# MDCK = test: Cytotoxicity against MDCK cells assessed as cell viability by MTS assay; assay type: cell-based, Canis lupus familiaris; settings: dog, mdck
# Outline: (§2)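 Uninfected cultures were run in parallel with the antiviral assays. Viability was read by colorimetric formazan MTS assay.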
# [12] = Cytotoxicity against african green monkey Vero cells assessed as altered cell morphology; assay type: cell-based; settings: chlorocebus sabaeus; outline: as §1
# [13] = test system: Mammalian orthoreovirus 1; test: Antiviral activity against Reovirus 1 virus infected in african green monkey Vero cells assessed as inhibition of virus induced cytopathicity after 2 to 4 days by MTS assay; assay type: functional, organism-based; settings: Mammalian orthoreovirus 1, Vero
# Sindbis virus = test: Antiviral activity against Sindbis virus infected in african green monkey Vero cells assessed as inhibition of virus induced cytopathicity after 2 to 4 days by MTS assay; assay type: functional, organism-based
# Felid alphaherpesvirus 1 = test: Antiviral activity against Feline herpesvirus 1 infected in cat CRFK cells assessed as inhibition of virus induced cytopathicity after 2 to 4 days by MTS assay; assay type: functional, organism-based; settings: Felid alphaherpesvirus 1, CRFK
# Influenza B virus [14] = test: Antiviral activity against Influenza B virus infected in MDCK cells assessed as inhibition of virus induced cytopathicity by visual scoring of CPE; assay type: functional, organism-based
# [15] = Cytotoxicity against cat CRFK cells assessed as cell viability by MTS assay; assay type: cell-based, Felis catus; settings: crfk; outline: as §2
# Feline coronavirus = test: Antiviral activity against Feline coronavirus infected in cat CRFK cells assessed as inhibition of virus induced cytopathicity after 2 to 4 days by MTS assay; assay type: functional, organism-based; settings: Alphacoronavirus 1, CRFK
# [16] = test system: Vesicular stomatitis virus; test: Antiviral activity against Vesicular stomatitis virus infected in human HeLa cells assessed as inhibition of virus induced cytopathicity by visual scoring of CPE; assay type: functional, organism-based
# Human alphaherpesvirus 2 = test: Antiviral activity against Herpes simplex virus 2 G infected in HEL cells assessed as inhibition of virus induced cytopathicity after 2 to 4 days by MTS assay; assay type: functional, organism-based; settings: Human alphaherpesvirus 2, strain G
# [17] = test system: Vesicular stomatitis virus; test: Antiviral activity against Vesicular stomatitis virus infected in human HeLa cells assessed as inhibition of virus induced cytopathicity after 2 to 4 days by MTS assay; assay type: functional, organism-based
# HeLa = test: Cytotoxicity against human HeLa cells assessed as cell viability by MTS assay; assay type: cell-based; settings: hela; outline: as §2
# Human alphaherpesvirus 1 [18] = test: Antiviral activity against Herpes simplex virus 1 KOS infected in HEL cells assessed as inhibition of virus induced cytopathicity after 2 to 4 days by MTS assay; assay type: functional, organism-based; settings: Human alphaherpesvirus 1, KOS
# Influenza B virus [19] = test: Antiviral activity against Influenza B virus infected in MDCK cells assessed as inhibition of virus induced cytopathicity after 2 to 4 days by MTS assay; assay type: functional, organism-based
# Influenza A virus [20] = test: Antiviral activity against Influenza A H3N2 virus subtype infected in MDCK cells assessed as inhibition of virus induced cytopathicity by visual scoring of CPE; assay type: functional, organism-based
SMILES,MBC (Escherichia coli),EC50 (Human alphaherpesvirus 1 [1]),EC50 (Punta Toro virus),EC50 (Coxsackievirus B4 [2]),MFC (Aspergillus niger),EC50 [3],MCC [4],MFC (Candida albicans),MBC (Staphylococcus aureus),MCC [5],MCC [6],MBC (Bacillus subtilis),EC50 (Influenza A virus [7]),EC50 [8],EC50 [9],EC50 (Coxsackievirus B4 [10]),EC50 (Vaccinia virus),EC50 (Coxsackievirus B4 [11]),EC50 (Human respirovirus 3),CC50 (MDCK),also measured
O=C(c1ccccc1Cl)n1c(-c2ccc(S(=O)(=O)O)cc2)nc2ccccc21,1.56 µg/mL,> 100 µg/mL,> 100 µg/mL,> 100 µg/mL,> 50 µg/mL,> 100 µg/mL,> 100 µg/mL,> 50 µg/mL,25 µg/mL,> 100 µg/mL,> 100 µg/mL,> 50 µg/mL,> 100 µg/mL,> 100 µg/mL,> 100 µg/mL,> 100 µg/mL,> 100 µg/mL,> 100 µg/mL,> 100 µg/mL,> 100 µg/mL,MCC [12]: > 100 µg/mL; EC50 [13]: > 100 µg/mL; EC50 (Sindbis virus): > 100 µg/mL; EC50 (Felid alphaherpesvirus 1): > 100 µg/mL; EC50 (Influenza B virus [14]): > 100 µg/mL; CC50 [15]: > 100 µg/mL; EC50 (Feline coronavirus): > 100 µg/mL; EC50 [16]: > 100 µg/mL; EC50 (Human alphaherpesvirus 2): > 100 µg/mL; EC50 [17]: > 100 µg/mL; CC50 (HeLa): > 100 µg/mL; EC50 (Human alphaherpesvirus 1 [18]): > 100 µg/mL; EC50 (Influenza B virus [19]): > 100 µg/mL; EC50 (Influenza A virus [20]): > 100 µg/mL
O=C(c1cccnc1)n1c(-c2ccc(S(=O)(=O)O)cc2)nc2ccccc21,1.56 µg/mL,> 100 µg/mL,> 100 µg/mL,> 100 µg/mL,> 50 µg/mL,> 100 µg/mL,> 100 µg/mL,> 50 µg/mL,12.5 µg/mL,> 100 µg/mL,> 100 µg/mL,> 50 µg/mL,> 100 µg/mL,> 100 µg/mL,> 100 µg/mL,> 100 µg/mL,> 100 µg/mL,> 100 µg/mL,> 100 µg/mL,> 100 µg/mL,MCC [12]: > 100 µg/mL; EC50 [13]: > 100 µg/mL; EC50 (Sindbis virus): > 100 µg/mL; EC50 (Felid alphaherpesvirus 1): > 100 µg/mL; EC50 (Influenza B virus [14]): > 100 µg/mL; CC50 [15]: > 100 µg/mL; EC50 (Feline coronavirus): > 100 µg/mL; EC50 [16]: > 100 µg/mL; EC50 (Human alphaherpesvirus 2): > 100 µg/mL; EC50 [17]: > 100 µg/mL; CC50 (HeLa): > 100 µg/mL; EC50 (Human alphaherpesvirus 1 [18]): > 100 µg/mL; EC50 (Influenza B virus [19]): > 100 µg/mL; EC50 (Influenza A virus [20]): > 100 µg/mL
C=C(C)C(=O)n1c(-c2ccc(S(=O)(=O)O)cc2)nc2ccccc21,12.5 µg/mL,> 100 µg/mL,> 100 µg/mL,> 100 µg/mL,> 50 µg/mL,> 100 µg/mL,> 100 µg/mL,> 50 µg/mL,6.25 µg/mL,> 100 µg/mL,> 100 µg/mL,12.5 µg/mL,> 100 µg/mL,> 100 µg/mL,> 100 µg/mL,> 100 µg/mL,> 100 µg/mL,> 100 µg/mL,> 100 µg/mL,> 100 µg/mL,MCC [12]: > 100 µg/mL; EC50 [13]: > 100 µg/mL; EC50 (Sindbis virus): > 100 µg/mL; EC50 (Felid alphaherpesvirus 1): > 100 µg/mL; EC50 (Influenza B virus [14]): > 100 µg/mL; CC50 [15]: > 100 µg/mL; EC50 (Feline coronavirus): > 100 µg/mL; EC50 [16]: > 100 µg/mL; EC50 (Human alphaherpesvirus 2): > 100 µg/mL; EC50 [17]: > 100 µg/mL; CC50 (HeLa): > 100 µg/mL; EC50 (Human alphaherpesvirus 1 [18]): > 100 µg/mL; EC50 (Influenza B virus [19]): > 100 µg/mL; EC50 (Influenza A virus [20]): > 100 µg/mL
